ChEMBL document CHEMBL1240528, “Discovery of novel 5-benzylidenerhodanine and 5-benzylidenethiazolidine-2,4-dione inhibitors of MurD ligase” (J Med Chem, 2010)

Key:
Escherichia coli [1] = test: Inhibition of Escherichia coli MurD ligase assessed as residual activity at 250 uM by colorimetry; values are per cent of control
[2] = Inhibition of Escherichia coli MurD ligase assessed as residual activity by colorimetry
In short: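 Malachite green orthophosphate detection with purified E. coli MurD. Substrates 80 μM UDP-MurNAc-L-Ala, 100 μM D-Glu, 400 μM ATP; 5% DMSO final. Incubated 37 C for 15 min, A650 read. IC50 from seven concentrations run in triplicate.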

Staphylococcus aureus = test: Antimicrobial activity against Staphylococcus aureus ATCC 29213 by microdilution method; assay type: functional; conditions: in the assay text read “macrodilution” for “microdilution”
In short: (§1)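 Broth macrodilution in cation-adjusted Mueller–Hinton broth. Stock 2 mg/mL in DMSO, serially diluted to final 0.016–128 μg/mL. Inoculum from four colonies of a fresh overnight culture, adjusted to 0.5 McFarland and diluted to approximately 10^5 CFU/mL, then mixed 1:1 with drug. Incubated 35 C for 18–24 h. MIC is the lowest concentration giving complete inhibition of visible growth. QC with S. aureus ATCC 29213 and gentamicin.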

Pseudomonas aeruginosa = test: Antimicrobial activity against Pseudomonas aeruginosa ATCC 27853 by microdilution method; assay type: functional; conditions: in the assay text read “macrodilution” for “microdilution”
In short: as §1

Escherichia coli [3] = test: Antimicrobial activity against Escherichia coli ATCC 25922 by microdilution method; assay type: functional; conditions: in the assay text read “macrodilution” for “microdilution”
In short: as §1

Enterococcus faecalis = test: Antimicrobial activity against Enterococcus faecalis ATCC 29212 by macrodilution method
[4] = Inhibition of Escherichia coli MurD ligase assessed as conversion of D-[14C]Glu to UDP-MurNac-L-Ala by radioactivity assay
In short: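 Incubated 37 C for 30 min, stopped with acetic acid. Substrate and product separated by TLC and quantified by radioactivity scanning. IC50 from residual activities at seven concentrations.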

Question: Which residual activity (Escherichia coli [1]) does the source give for O=C(O)CC[C@@H](NC(=O)c1ccc(CNc2ccc(/C=C3\SC(=S)NC3=O)cc2)cc1)C(=O)O here?
Answer: The residual activity was 74%.

Question: With O=C(O)CC[C@H](NC(=O)c1ccc(CNc2ccc(/C=C3\SC(=O)NC3=O)cc2)cc1)C(=O)O as the compound, how does the residual activity (Escherichia coli [1]) read?
Answer: The residual activity was 88%.

Question: Which IC50 [2] does the source give for O=C(O)CC[C@H](NC(=O)c1ccc(CNc2cccc(/C=C3\SC(=S)NC3=O)c2)cc1)C(=O)O here?
Answer: Its IC50 is 206 µM.

Question: With O=C(O)CC[C@H](NC(=O)c1ccc(CNc2cccc(/C=C3\SC(=O)NC3=O)c2)cc1)C(=O)O as the compound, how does the residual activity (Escherichia coli [1]) read?
Answer: The residual activity was 87%.

Question: With O=C(O)CC[C@@H](NC(=O)c1ccc(CNc2ccc(/C=C3\SC(=O)NC3=O)cc2)cc1)C(=O)O as the compound, how does the residual activity (Escherichia coli [1]) read?
Answer: Its residual activity is 70%.

Question: With O=C(O)CC[C@@H](NC(=O)c1cccc(CNc2cccc(/C=C3\SC(=S)NC3=O)c2)c1)C(=O)O as the compound, how does the residual activity (Escherichia coli [1]) read?
Answer: Its residual activity is 39%.

Question: With O=C(O)CC[C@H](NC(=O)c1ccc(CNc2ccc(/C=C3\SC(=S)NC3=O)cc2)cc1)C(=O)O as the compound, how does the residual activity (Escherichia coli [1]) read?
Answer: Its residual activity is 68%.

Question: Which MIC (Staphylococcus aureus) does the source give for O=C(O)CC[C@@H](NC(=O)c1ccc(CNc2cccc(/C=C3\SC(=S)NC3=O)c2)cc1)C(=O)O here?
Answer: The MIC was over 128 µg/mL.

Question: And the MIC (Pseudomonas aeruginosa)?
Answer: Its MIC is over 128 µg/mL.

Question: And the IC50 [2]?
Answer: Its IC50 is 174 µM.

Question: And the MIC (Escherichia coli [3])?
Answer: The MIC was over 128 µg/mL.

Question: What about the MIC (Enterococcus faecalis) of the same compound?
Answer: Its MIC is over 128 µg/mL.

Question: With O=C(O)CC[C@@H](NC(=O)c1cccc(CNc2ccc(/C=C3\SC(=O)NC3=O)cc2)c1)C(=O)O as the compound, how does the IC50 [4] read?
Answer: The IC50 was 35 µM.

Question: For O=C(O)CC[C@@H](NC(=O)c1ccc(CNc2cccc(/C=C3\SC(=O)NC3=O)c2)cc1)C(=O)O, which residual activity (Escherichia coli [1]) is on record?
Answer: Its residual activity is 85%.

Question: With O=C(O)CC[C@@H](NC(=O)c1cccc(CNc2cccc(/C=C3\SC(=O)NC3=O)c2)c1)C(=O)O as the compound, how does the residual activity (Escherichia coli [1]) read?
Answer: The residual activity was 87%.

Question: Which results are given for O=C(O)CC[C@@H](NC(=O)c1cccc(CNc2ccc(/C=C3\SC(=S)NC3=O)cc2)c1)C(=O)O?
Answer: MIC (Staphylococcus aureus): > 128 µg/mL; MIC (Pseudomonas aeruginosa): > 128 µg/mL; IC50 [2]: 45 µM; IC50 [4]: 49 µM; MIC (Escherichia coli [3]): > 128 µg/mL; MIC (Enterococcus faecalis): > 128 µg/mL
